ChEMBL document CHEMBL1149206, “P1 and P3 optimization of novel bicycloproline P2 bearing tetrapeptidyl alpha-ketoamide based HCV protease inhibitors” (Bioorg Med Chem Lett, 2004)
Calls of active or inactive are those of the source. The rule behind the calls is not given here.

Columns and labels:
[1] = target: Prothrombin (Homo sapiens) (UniProt P00734); assay: Inhibitory activity against thrombin at 100 uM concentration; Not significant
[2] = target: Kallikrein-1 (Homo sapiens) (UniProt P06870); assay: Inhibitory activity against kallikrein at 100 uM concentration; Not significant
Rattus norvegicus [3] = assay: In vivo concentration in rat liver exposure 0-8 hour after oral administration 50 mg/kg; format: ADME, organism-based; set-up: dose 50 mg/kg, route oral
Summary of the method: (§1)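 Male Sprague–Dawley rats given a single oral dose of 50 mg/kg as a suspension in a wet granulation vehicle (povidone/lactose/polysorbate). Blood was collected by orbital sinus and terminal cardiac puncture at selected times up to 8 h. Livers were perfused intracardially with saline before sampling. Plasma and liver drug concentrations were measured by LC/MS/MS.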

[4] = target: Serine protease 1 (Homo sapiens) (UniProt P07477); assay: Inhibitory activity against trypsin at 100 uM concentration; Not significant
Rattus norvegicus [5] = assay: In vivo area under curve in rat plasma exposure after oral administration 50 mg/kg; format: ADME, organism-based; set-up: dose 50 mg/kg, route oral; summary of the method: as §1
Huh-7 (Homo sapiens) = assay: Cytotoxic activity in liver Huh-7 cells
[6] = Ratio of cytotoxicity (CC50) to that of replicon (IC50) was determined
Summary of the method: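 Selectivity index: the IC50 from the XTT cytotoxicity assay in Huh-7 cells divided by the IC50 from a modified HCV subgenomic replicon assay.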

[7] = In vivo concentration in rat plasma exposure at 8 hour after oral administration 50 mg/kg; format: ADME, organism-based; set-up: dose 50 mg/kg, route oral; conditions: read-out: C; summary of the method: as §1
[8] = In vivo concentration in rat liver exposure 8 hour after oral administration 50 mg/kg; format: ADME, organism-based; set-up: dose 50 mg/kg, route oral; conditions: read-out: C; summary of the method: as §1
Chymotrypsinogen A = Chymotrypsinogen A (Bos taurus, UniProt P00766); assay: Inhibitory activity against Chymotrypsin
Summary of the method: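 One of a panel of 10 human serine and cysteine proteases (elastase, chymotrypsin, trypsin, kallikrein, plasmin, thrombin, Factor Xa, cathepsins B, G and L).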

Rattus norvegicus [9] = assay: In vivo concentration in rat liver exposure 8 hour after oral administration 50 mg/kg; Below detection limit; format: ADME, organism-based; set-up: dose 50 mg/kg, route oral; summary of the method: as §1
[10] = Ratio of the concentration of liver to that of IC50 replication was determined; format: ADME
[11] = Inhibitory activity against plasmin at 100 uM concentration; Not significant

Chain of Serine protease 1 (Homo sapiens) (P07477 whole entry): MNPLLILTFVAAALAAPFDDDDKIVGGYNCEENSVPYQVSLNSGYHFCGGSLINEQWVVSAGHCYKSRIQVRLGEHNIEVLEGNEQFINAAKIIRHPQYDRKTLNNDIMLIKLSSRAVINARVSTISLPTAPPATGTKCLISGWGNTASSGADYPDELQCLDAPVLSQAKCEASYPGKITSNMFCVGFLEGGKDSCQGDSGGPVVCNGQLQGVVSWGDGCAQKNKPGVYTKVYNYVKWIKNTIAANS
Chain of Kallikrein-1 (Homo sapiens) (P06870 25-262 limits assumed): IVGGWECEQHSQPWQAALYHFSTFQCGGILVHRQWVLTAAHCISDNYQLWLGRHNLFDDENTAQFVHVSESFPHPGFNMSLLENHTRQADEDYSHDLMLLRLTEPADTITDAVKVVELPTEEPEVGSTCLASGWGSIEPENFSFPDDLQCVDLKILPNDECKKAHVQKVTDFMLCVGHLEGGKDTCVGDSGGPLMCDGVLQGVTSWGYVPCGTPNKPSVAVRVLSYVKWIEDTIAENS

Row | Structure (SMILES) | inhibition [1] | inhibition [2] | Caverage (Rattus norvegicus [3]) | inhibition [4] | AUC (Rattus norvegicus [5]) [ng·h/mL] | concentration at 8 h [7] [ng/mL] | concentration at 8 h [8] [µM] | IC50 (Chymotrypsinogen A) [µM] | C (Rattus norvegicus [9]) | Ratio [10] | inhibition [11] | CC50 (Huh-7 (Homo sapiens)) [µM] | Ratio [6]
1 | CC(C)[C@H](NC(=O)c1cnccn1)C(=O)N[C@H](C(=O)N1C[C@@H]2CCC[C@@H]2[C@H]1C(=O)N[C@@H](CC(F)F)C(=O)C(=O)N[C@@H](C)c1ccccc1)C(C)C | – | – | – | – | – | – | – | – | – | – | – | > 100 | > 110
2 | CC(C)[C@H](NC(=O)c1cnccn1)C(=O)N[C@H](C(=O)N1C[C@@H]2CCC[C@@H]2[C@H]1C(=O)N[C@@H](CC(F)F)C(=O)C(=O)NC1CC1)C(C)(C)C | inactive | inactive | 3.64 µM | inactive | 1880 | 40 | 0.67 | – | – | – | – | – | –
3 | CC(C)[C@H](NC(=O)c1cnccn1)C(=O)N[C@H](C(=O)N1C[C@@H]2CCC[C@@H]2[C@H]1C(=O)N[C@@H](CC(F)F)C(=O)C(=O)N[C@@H](C)c1ccccc1)C(C)(C)C | – | – | – | – | – | – | – | – | – | – | – | > 100 | > 159
4 | CCC(C)NC(=O)C(=O)[C@H](CC(F)F)NC(=O)[C@@H]1[C@H]2CCC[C@H]2CN1C(=O)[C@@H](NC(=O)[C@@H](NC(=O)c1cnccn1)C(C)C)C(C)(C)C (stereo partly drawn) | – | – | – | – | – | – | – | – | – | – | – | > 100 | > 38

Now from value to compound, other results behind:

Row | inhibition [1] | inhibition [2] | Caverage (Rattus norvegicus [3]) | inhibition [4] | AUC (Rattus norvegicus [5]) [ng·h/mL] | concentration at 8 h [7] [ng/mL] | concentration at 8 h [8] [µM] | IC50 (Chymotrypsinogen A) [µM] | C (Rattus norvegicus [9]) | Ratio [10] | inhibition [11] | Structure (SMILES) | CC50 (Huh-7 (Homo sapiens)) [µM] | Ratio [6]
5 | inactive | inactive | 6.29 µM | inactive | 2860 | – | – | – | – | – | – | CCCC(NC(=O)[C@@H]1[C@H]2CCC[C@H]2CN1C(=O)[C@@H](NC(=O)[C@@H](NC(=O)c1cnccn1)C(C)C)C(C)C)C(=O)C(=O)NC1CC1 (stereo partly drawn) | – | –
6 | inactive | inactive | 16 µM | inactive | 25800 | 520 | 3.67 | > 100 | – | – | – | CCC[C@H](NC(=O)[C@@H]1[C@H]2CCC[C@H]2CN1C(=O)[C@@H](NC(=O)[C@@H](NC(=O)c1cnccn1)C(C)C)C(C)(C)C)C(=O)C(=O)NC1CC1 | – | –
7 | – | – | </- 0.88 uM | – | 145 | 20 | – | – | Below detection limit | <= 0.23 | – | CC(C)[C@H](NC(=O)c1cnccn1)C(=O)N[C@H](C(=O)N1C[C@@H]2CCC[C@@H]2[C@H]1C(=O)NC(CC(F)F)C(=O)C(=O)NC1CC1)C(C)C (stereo partly drawn) | > 100 | > 26
8 | inactive | inactive | 14 µM | inactive | 22300 | 920 | 8.68 | > 100 | – | 4 | inactive | CCC[C@H](NC(=O)[C@@H]1[C@H]2CCC[C@H]2CN1C(=O)[C@@H](NC(=O)[C@@H](NC(=O)c1cnccn1)C(C)C)C(C)(C)C)C(=O)C(=O)NC(C)CC (stereo partly drawn) | > 100 | > 29
9 | inactive | inactive | – | inactive | – | – | – | – | – | – | – | CCC[C@H](NC(=O)[C@@H]1[C@H]2CCC[C@H]2CN1C(=O)[C@@H](NC(=O)[C@@H](NC(=O)c1cnccn1)C(C)C)C(C)(C)C)C(=O)C(=O)N[C@@H](C)c1ccccc1 | – | –
